DAGLB inhibitor: diacylglycerol lipase beta (human) inhibition | HEK293T DAGLB membrane lysate, EnzChek fluorogenic substrate | inhibition, % at 5.17 µM | hit rate 0.059% among 340,000; in the data active = inhibition above about 34%;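 note: 0% = enzyme with vehicle and 100% = wells lacking enzyme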
VLA-4 inh: inhibition in a human VLA-4 binding assay | hit rate 0.2% among 330,000 | P13612 | AID 2557 | inhibition, % (about 7 µM as worked out from the volumes in the protocol) | VLA-4 expressing cells, ligand binding flow cytometry; in the data active = inhibition above about 50%
Granule exo inh: lytic granule exocytosis inhibition; inhibition, % at 10 µM; hit rate 0.66% among 360,000; TALL-104 LAMP-1 surface exposure, flow cytometry; cells stimulated with thapsigargin and PMA; AID 651702;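 active = inhibition above about 55%, limit read from the data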
FGF22 binding-1: shifts melting point of recombinant human FGF22 | Q9HCT0 | recombinant FGF22 thermal shift, SYPRO orange fluorescence; percent of sucrose octasulfate shift, DMSO zero | AID 651658 | activity (Tm shift, normalised), % at 9.99 µM | hit rate 1.5% among 340,000;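 active = mean Tm shift, scaled 0 neutral to 100 positive control, at about 1.3% or above, every replicate too, limit read from the data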
Target sequence (Q9HCT0 whole entry, looked up): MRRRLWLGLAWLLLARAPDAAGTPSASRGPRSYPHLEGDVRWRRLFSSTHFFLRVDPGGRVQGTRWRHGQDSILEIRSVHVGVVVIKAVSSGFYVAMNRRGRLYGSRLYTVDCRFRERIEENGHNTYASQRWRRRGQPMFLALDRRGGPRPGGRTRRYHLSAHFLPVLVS
ABCB6 inh 2: human ABCB6 transporter inhibition; hit rate 0.19% among 360,000; Q9NP58; fluorescence ratio to DMSO, % at 10 µM; K562-ABCB6 porphyrin accumulation, flow cytometry, 1 h; hits give low values;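 active = fluorescence ratio to DMSO below 75%, the collection mean minus 3 SD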;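 note: signal is porphyrin accumulated inside mitochondria; 100% equals median channel fluorescence of DMSO control wells; lower ratio means ABCB6 inhibition with less porphyrin fluorescence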
MT1-MMP act inh: inhibitors of human MT1-MMP activation; HT1080 RFP-PRO-GFP cells, GFP/RFP ratio fluorescence, overnight; percent of plate control window, DMSO zero; AID 651647; hit rate 0.061% among 360,000; P50281; GFP/RFP ratio change, % at 20 µM;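 active = GFP/RFP ratio change of at least 30% with cell ATP level not reduced by more than half and red fluorescence within 50% of control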
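Assay system: HT1080 RFP-PRO-GFP cells | Dosing: 20 µM single dose, 1% DMSO | Incubation: Cells overnight before dosing, compound overnight, 37 °C, 5% CO2 | Evaluation: GFP/RFP fluorescence ratio | Control set: DMSO-only wells and HT1080 RFP-L50D-GFP cell wells as references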
FGF22 binding-2: binds human FGF22 shifting its melting temperature. shares compounds with FGF22 binding-1. recombinant FGF22 thermal shift, SYPRO orange fluorescence. thermal shift activity, °C (ΔTm) at 38 µM. hit rate 2% among 1,000;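 active = fitted rise in melting shift crosses a set limit at or below the top valid dose tested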
FGF22 TSA: FGF22 (human) binding by thermal shift. AID 743017. Thermal shift assay, SYPRO orange, melting temperature shift. shares compounds with FGF22 binding-1. Tm shift (activity), % at 38 µM. 50 tested, under 10 active;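 active = compounds whose fitted dose curve of melting temperature shift rises past a set threshold within the tested doses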
TSA no protein: shows thermal shift signal without protein, FGF22 counter-screen | AID 743019 | compound-only SYPRO orange thermal shift counter-screen, no protein | shares compounds with FGF22 binding-1 | AC50, µM (doses to about 38 µM) | hit rate 2% among 1,000;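 active = rising signal whose fitted curve reaches the 0.54 level within the top valid dose, showing a melting point, actives reach about 13 µM in these data; inactive = the rest, including activity in the opposite direction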; note: value is where the raw curve crosses a fixed level and not half-maximal
* = called active by the depositor; [ ] = remark or other dose. Only some compounds are listed: those with a hit (about 2% of all), similar ones and a draw of the others.

Screening CN(C)CC(=O)N1C[C@H]2[C@@H](c3ccccc31)[C@@H](CO)N2C(=O)c1ccccn1 returned FGF22 binding-1 0.
O=C(Nc1nc(-c2ccccn2)cs1)c1cc2ccccc2o1 was read as DAGLB inhibitor 2, VLA-4 inh -11, Granule exo inh -1, FGF22 binding-1 1.6*, ABCB6 inh 2 103, MT1-MMP act inh -9, FGF22 binding-2 -0.22 and TSA no protein inactive.
C[C@@H]1CN([C@@H](C)CO)C(=O)c2cc(NC(=O)Nc3ccc(C(F)(F)F)cc3)ccc2O[C@H]1CN(C)C(=O)Nc1ccccc1 was read as FGF22 binding-1 0.
For Oc1ccc(-c2csc(Nc3ccccn3)n2)c(O)c1 the results were DAGLB inhibitor 0, VLA-4 inh -17, Granule exo inh 16, FGF22 binding-1 2.8*, ABCB6 inh 2 99, MT1-MMP act inh 1, FGF22 binding-2 -0.051 and TSA no protein 11µM*.
For C[C@@H]1CN([C@H](C)CO)C(=O)c2cc(C#CCN(C)C)cnc2O[C@@H]1CN(C)Cc1ccc(C(=O)O)cc1 the results were FGF22 binding-1 0.
`Cc1ccc(NC(=O)c2ccc(OCc3c(C)noc3C)cc2)c(C)c1` gave DAGLB inhibitor -4, VLA-4 inh 17, Granule exo inh 2, FGF22 binding-1 1.6*, ABCB6 inh 2 96, MT1-MMP act inh -1 and TSA no protein inactive.
CO[C@@H]1CN(C)C(=O)c2cc(NC(=O)C3CCCC3)ccc2OC[C@H](C)N(CCC(F)(F)F)C[C@H]1C was read as FGF22 binding-1 9.3*, FGF22 binding-2 0.15 and TSA no protein inactive.
Screening CO[C@@H](CN(C)S(=O)(=O)c1cccc(Cl)c1)[C@@H](C)CN([C@H](C)CO)S(=O)(=O)c1cccc(Cl)c1 returned FGF22 binding-1 1.6*, FGF22 binding-2 0.25[42 µM] and TSA no protein inactive.
C[C@@H]1CCCCO[C@H](CN(C)C)[C@H](C)CN([C@H](C)CO)C(=O)c2cc(NS(=O)(=O)c3ccc(Cl)cc3)ccc2O1 was read as FGF22 binding-1 0.
Fc1ccccc1Nc1n[nH]c(=S)s1 was read as DAGLB inhibitor -1, VLA-4 inh -4, Granule exo inh -1, FGF22 binding-1 1.6*, ABCB6 inh 2 112, MT1-MMP act inh 1, FGF22 binding-2 -0.11 and TSA no protein inactive.
`CCN1C/C(=C/c2cccs2)c2nc3ccccc3c(C(=O)O)c2C1` gave DAGLB inhibitor 0, VLA-4 inh 4, Granule exo inh -2, FGF22 binding-1 1.8*, ABCB6 inh 2 100, MT1-MMP act inh -13, FGF22 binding-2 0.19, FGF22 TSA 0 and TSA no protein inactive.
NC(=NCCc1c[nH]c2ccccc12)NS(=O)(=O)c1ccc(F)cc1 was read as DAGLB inhibitor -3, VLA-4 inh -8, Granule exo inh -1, FGF22 binding-1 2.7*, ABCB6 inh 2 94, MT1-MMP act inh -3, FGF22 binding-2 0.088 and TSA no protein inactive.
`CN1C(=O)c2cc(NC(=O)Cc3ccccc3)ccc2OC[C@@H]2O[C@H](CC(=O)O)CC[C@H]21` gave FGF22 binding-1 1.4*, FGF22 binding-2 0.054 and TSA no protein inactive.
For CCC(=O)N1[C@H](C(=O)N2CCCCC2)[C@@H](CO)[C@@H]2Cn3c(ccc(-c4ccccc4)c3=O)[C@@H]21 the results were FGF22 binding-1 0.
COc1ccc([C@@H](OC(=O)Nc2ccc(SC)cc2)[C@@H](CCO)OC)cc1O was read as FGF22 binding-1 -1.

Source: PubChem BioAssay
